We go through 21 compounds from ChEMBL document CHEMBL2176936, “Identification of a 4-(hydroxymethyl)diarylhydantoin as a selective androgen receptor modulator” (J Med Chem, 2012).

Some results are limits rather than exact numbers.

The subject of data set [1] is Rattus norvegicus. Kind of data set: Androgenic activity in ORX rat model assessed as weight of ventral prostate at 30 mg/kg/day, po administered for 4 days. The format is functional, Prostate gland. The method, boiled down: (§1)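 Hershberger-type model in castrated immature male rats: left untreated one week after castration, then dosed four days (test compounds oral; testosterone propionate sc). Levator ani and ventral prostate weights normalised to body weight; activity % = (W/BW treated − W/BW ORX)/(W/BW sham − W/BW ORX) × 100. A50 = dose giving 50% activity on the tissue.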

Data set [2] concerns Rattus norvegicus. Nature of the data set: Anabolic activity in ORX rat model assessed as weight of levator ani muscle at 30 mg/kg/day, po administered for 4 days. The format is functional. The method, boiled down:
as §1

Data set [3] is described as follows: Oral bioavailability in rat at 10 mg/kg and 3 mg/kg, iv. It counts as ADME, organism-based. The following applies: in vivo. The method, boiled down: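 Absolute oral bioavailability in rats: single oral dose 10 mg/kg in EtOH/PEG400/H₂O (1/79/20, v/v/v) compared with single iv dose 3 mg/kg in DMSO/PEG400/H₂O (1/65/34, v/v/v).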
In data set [4] the test system is Rattus norvegicus. Kind of data set: Androgenic activity in ORX rat model assessed as weight of ventral prostate at 10 mg/kg/day, po administered for 4 days. It counts as functional, Prostate gland. In outline:
as §1

Data set [5] concerns Rattus norvegicus. Nature of the data set: Anabolic activity in ORX rat model assessed as weight of levator ani muscle at 10 mg/kg/day, po administered for 4 days. The format is functional. In outline: as §1
Data set [6] can be described thus: Oral bioavailability in Sprague-Dawley rat at 10 mg/kg. The format is ADME, organism-based. The following applies: in vivo. In outline:
(§2)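 Male Sprague-Dawley rats, single dose: iv 3 mg/kg in DMSO/PEG200/H₂O (1/79/20, v/v/v), or oral 10 mg/kg in EtOH/PEG200/H₂O (1/79/20, v/v/v). Two groups of three rats; N = 2 rats for one arm. CL, T1/2, Vdss, AUC(0−∞) and F derived.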

Data set [7] can be described thus: AUC (0 to infinity) in Sprague-Dawley rat at 10 mg/kg, po. It counts as ADME, organism-based. The arrangement: time infinity, dose 10 mg/kg, route oral. The conditions noted are these: plasma.
The nature of data set [8]: AUC (0 to infinity) in Sprague-Dawley rat at 3 mg/kg, iv. The format is ADME, organism-based. The arrangement: dose 3 mg/kg, route intravenous, time infinity. The conditions noted are these: plasma.
Data set [9] is described as follows: Volume of distribution at steady state in Sprague-Dawley rat at 3 mg/kg, iv. It counts as ADME, organism-based. The arrangement: dose 3 mg/kg, route intravenous. The conditions noted are these: in vivo, read-out: Vdss. In outline: as §2
The nature of data set [10]: Half life in Sprague-Dawley rat at 10 mg/kg, po. It counts as ADME, organism-based. More on the design: dose 10 mg/kg, route oral. The following applies: in vivo. The method, boiled down:
as §2

Data set [11] in a line: Half life in Sprague-Dawley rat at 3 mg/kg, iv. The format is ADME, organism-based. More on the design: dose 3 mg/kg, route intravenous. The following applies: in vivo. In outline:
as §2

A short description of data set [12]: Clearance in Sprague-Dawley rat at 3 mg/kg, iv. The following applies: in vivo. The arrangement: dose 3 mg/kg, route intravenous. The format is ADME, organism-based. In outline: as §2
For data set [13], the system named is Rattus norvegicus. Nature of the data set: […] activity in ORX rat model assessed as increase in prostate weight at 10 mg/kg/day, po administered for 3 months relative to sham-treated control. The format is functional, Prostate gland. In outline: (§3)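 Rats castrated at seven weeks of age, then given compound orally for three months in a prophylactic setting at 10 mg/kg/day. Levator ani and prostate weights normalised with sham-operated rats set to 100% and ORX rats set to 0%.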

Data set [14] relates to Rattus norvegicus. Kind of data set: Anabolic activity in ORX rat model assessed as increase in levator ani muscle weight at 10 mg/kg/day, po administered for 3 months relative to sham-treated control. It counts as functional. The method, boiled down: as §3
Data set [15] deals with Rattus norvegicus. Nature of the data set: […] activity in ORX rat model assessed as activity on ventral prostate at 30 mg/kg/day, po administered for 4 days. It counts as functional, Prostate gland. In outline: as §1
The subject of data set [16] is Rattus norvegicus. Kind of data set: Anabolic activity in ORX rat model assessed as dose required for 50% activity on levator ani muscle po administered for 4 days. The format is functional. In outline:
as §1

The nature of data set [17]: Oral bioavailability in monkey. The format is ADME, organism-based, Macaca mulatta. The following applies: rhesus monkey, in vivo.
Data set [18] has as its system Rattus norvegicus. Kind of data set: Androgenic activity in ORX rat model assessed as dose required for 50% activity on ventral prostate po administered for 4 days. The format is functional, Prostate gland. In outline:
as §1

The test system of data set [19] is Rattus norvegicus. Nature of the data set: Androgenic activity in ORX rat model assessed as weight of ventral prostate at 1 mg/kg/day, sc administered for 4 days. The following applies: route subcutaneous. It counts as functional, Prostate gland. The method, boiled down:
as §1

Data set [20] concerns Rattus norvegicus. Nature of the data set: Anabolic activity in ORX rat model assessed as weight of levator ani muscle at 1 mg/kg/day, sc administered for 4 days. It counts as functional. The conditions noted are these: route subcutaneous. The method, boiled down: as §1

As for `CN1C(=O)N(c2ccc(C#N)c(C(F)(F)F)c2)C(=O)C1(CO)c1ccc(O)cc1` (racemic), the Activity in the data set with Rattus norvegicus [1] was found to be 55%; with Rattus norvegicus [2], 82%. In data set [3], this compound yielded a bioavailability of 15%.
For `CC(C)N1C(=O)N(c2ccc(C#N)c(C(F)(F)F)c2)C(=O)C1(CO)c1ccccc1` (racemic), the Activity with Rattus norvegicus [4] is 60%; with Rattus norvegicus [5] it was 109%.
In the case of `CN1C(=O)N(c2ccc(C#N)c(C(F)(F)F)c2)C(=O)[C@@]1(CO)c1ccccc1` [GLPG0492], the bioavailability in [6] and in [3] was 56% in each case. Besides, the figures for the total exposure AUC(0-inf) in data set [7] and in data set [8] were 4680 ng·h/mL and 2360 ng·h/mL, respectively. The Vd in data set [9] is 2.5 L/kg. Also, the half-life in data set [10] was 2.2 h; in [11], 1.5 h. In data set [12], the clearance is 21.7 mL/min/kg. For the same compound, the Activity worked out at 25% with Rattus norvegicus [13]; 117% in the data set on Rattus norvegicus [14]; 0.75 mg/kg/day in the data set with Rattus norvegicus [16]; 26% with Rattus norvegicus [1]; 24% in the data set with Rattus norvegicus [4]; 106% in the data set with Rattus norvegicus [2]. The Activity in the data set with Rattus norvegicus [5] worked out at 101%. Besides, in the data set with Rattus norvegicus [15], the “%max” value turned out to be 30%.
For the compound `CN1C(=O)N(c2ccc(C#N)c(C(F)(F)F)c2)C(=O)C1(C)c1ccc2[nH]ccc2c1` (racemic), in data set [3], the bioavailability was determined as 19%.
Compound `CN1C(=O)N(c2ccc(C#N)c(C(F)(F)F)c2)C(=O)C1(C)c1ccc2[nH]cnc2c1` (racemic) came in with a bioavailability in data set [3] of 100%.
The same measure, in the same setting: the same measure for `CN1C(=O)N(c2ccc(C#N)c(C(F)(F)F)c2)C(=O)C1(CO)c1ccc(F)cc1` (racemic): 87%.
Take `CN1C(=O)N(c2ccc(C#N)c(C(F)(F)F)c2)C(=O)[C@@]1(C)c1ccc(O)cc1`: the Activity in the data set on Rattus norvegicus [1] worked out at 26%; in the data set with Rattus norvegicus [4], 12%; in the data set with Rattus norvegicus [2], 77%. The bioavailability in [17] and in data set [3] was less than 9% in each case.
As to `CN1C(=O)N(c2ccc(C#N)c(C(F)(F)F)c2)C(=O)C1(CO)c1ccc(C#N)cc1` (racemic), the Activity in the data set with Rattus norvegicus [4] was 11%; with Rattus norvegicus [5], 12%.
On the same counts, the results for `CN1C(=O)N(c2ccc(C#N)c(C(F)(F)F)c2)C(=O)C1(CO)c1ccccc1Cl` (racemic) are 7% and 26%.
Regarding `CCC(=O)O[C@H]1CC[C@H]2[C@@H]3CCC4=CC(=O)CC[C@]4(C)[C@H]3CC[C@]12C` [TESTOSTERONE PROPIONATE], the Activity in the data set with Rattus norvegicus [18] is listed as 0.2 mg/kg/day; in the data set with Rattus norvegicus [16], 0.3 mg/kg/day; in the data set with Rattus norvegicus [19], 73%; in the data set on Rattus norvegicus [20], 99%.
In the case of `CN1C(=O)N(c2ccc(C#N)c(C(F)(F)F)c2)C(=O)C1(CO)c1ccc(Cl)cc1` (racemic), the figures for the Activity with Rattus norvegicus [4] and in the data set on Rattus norvegicus [5] were 0% and 35%, respectively. The bioavailability in [3] is 99%.
For the compound `CCN1C(=O)N(c2ccc(C#N)c(C(F)(F)F)c2)C(=O)C1(CO)c1ccccc1` (racemic), the Activity came to 59% in the data set with Rattus norvegicus [4] and 112% in the data set with Rattus norvegicus [5]. The bioavailability in [3] was determined as 76%.
With `CN1C(=O)N(c2ccc(C#N)c(C(F)(F)F)c2)C(=O)[C@]1(CO)c1ccccc1`, the Activity in the data set on Rattus norvegicus [5] amounted to 101%.
As to `COc1ccc(C2(CO)C(=O)N(c3ccc(C#N)c(C(F)(F)F)c3)C(=O)N2C)cc1` (racemic), the Activity in the data set on Rattus norvegicus [1] is reported as 95%; with Rattus norvegicus [2], 130%. In data set [3], this compound registered a bioavailability of 25%.
Turning to `C#CCN1C(=O)N(c2ccc(C#N)c(C(F)(F)F)c2)C(=O)C1(CO)c1ccccc1` (racemic), the Activity with Rattus norvegicus [4] came to 43%; in the data set on Rattus norvegicus [5], 96%.
As to `CN1C(=O)N(c2ccc(C#N)c(C(F)(F)F)c2)C(=O)C1(CO)c1ccccc1` (racemic), the Activity with Rattus norvegicus [1] stood at 14%; in the data set with Rattus norvegicus [4], 13%; in the data set on Rattus norvegicus [2] it was 96%. For the same compound, the bioavailability in [3] is 63%.
For the compound `CN1C(=O)N(c2ccc(C#N)c(C(F)(F)F)c2)C(=O)C1(CO)c1cccc(Cl)c1` (racemic), the Activity in the data set on Rattus norvegicus [4] turned out to be 16%; in the data set with Rattus norvegicus [5], 66%.
The corresponding values for `Cc1cccc(C2(CO)C(=O)N(c3ccc(C#N)c(C(F)(F)F)c3)C(=O)N2C)c1` (racemic) are 0% and 24%.
As for `CN1C(=O)N(c2ccc(C#N)c(C(F)(F)F)c2)C(=O)C1(CO)c1cccc(C#N)c1` (racemic), the Activity is 26% in the data set with Rattus norvegicus [4] and 84% with Rattus norvegicus [5].
Take `CN1C(=O)N(c2ccc(C#N)c(C(F)(F)F)c2)C(=O)C1(C)c1ccc(O)cc1` (racemic): the Activity turned out to be 16% in the data set with Rattus norvegicus [1], 8% in the data set with Rattus norvegicus [4], 89% in the data set with Rattus norvegicus [2] and 68% in the data set with Rattus norvegicus [5]. In addition, the bioavailability in [3] is 1.5%.
Consider `CN1C(=O)N(c2ccc(Cl)c(Cl)c2)C(=O)C1(CO)c1ccccc1` (racemic), for which the Activity in the data set on Rattus norvegicus [4] came out at 23%; in the data set on Rattus norvegicus [5], 96%.

The bioavailability is the share of a dose that reaches the circulation, judged against a reference dose that is usually intravenous. In general, AUC(0-inf) refers to total exposure, with the tail of the curve extrapolated. As usually defined, the half-life is the time in which the quantity being followed falls by half. The term clearance denotes a measure of how efficiently the substance is removed, as volume per time.
